# Test results reported in ChEMBL document CHEMBL4304834, “3-Amino-chromanes and Tetrahydroquinolines as Selective 5-HT2B, 5-HT7, or σ1 Receptor Ligands” (ACS Med Chem Lett, 2019).
# The source made the active and inactive calls. The rule behind the calls is not given here.
# Columns and labels:
# [1] = molecular target: 5-hydroxytryptamine receptor 5A (Homo sapiens, UniProt P47898); assay: Displacement of [3H]-LSD from human recombinant 5-HT5A receptor expressed in Flp-In CHO cells at 10 uM after 90 mins by microbeta scintillation counting method relative to control; assay type: cell-based
# Sequence of 5-hydroxytryptamine receptor 5A (P47898 whole entry): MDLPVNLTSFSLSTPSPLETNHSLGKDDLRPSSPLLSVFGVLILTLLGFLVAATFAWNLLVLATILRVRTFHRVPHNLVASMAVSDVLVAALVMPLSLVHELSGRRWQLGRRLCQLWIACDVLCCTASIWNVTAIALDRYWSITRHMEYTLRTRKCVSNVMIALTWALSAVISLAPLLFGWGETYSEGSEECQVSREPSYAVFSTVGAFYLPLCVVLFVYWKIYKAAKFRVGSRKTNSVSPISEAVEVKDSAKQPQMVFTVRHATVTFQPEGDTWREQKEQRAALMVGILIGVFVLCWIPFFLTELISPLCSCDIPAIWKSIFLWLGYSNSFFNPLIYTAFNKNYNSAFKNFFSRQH
# In short: (§1)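 Radioligand binding run by the NIMH Psychoactive Drug Screening Program. […] Otherwise Ki comes from sigmoidal curve fits of triplicate measurements in a single experiment, or is averaged over repeated experiments each run in triplicate.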
# [2] = molecular target: Alpha-2A adrenergic receptor (Homo sapiens) (UniProt P08913); assay: Displacement of [3H]-Rauwolscine from human recombinant adrenergic Alpha2A receptor expressed in stable MDCK cells at 10 uM after 90 mins by microbeta scintillation counting method relative to control; assay type: cell-based
# Sequence of Alpha-2A adrenergic receptor (Homo sapiens) (P08913 whole entry): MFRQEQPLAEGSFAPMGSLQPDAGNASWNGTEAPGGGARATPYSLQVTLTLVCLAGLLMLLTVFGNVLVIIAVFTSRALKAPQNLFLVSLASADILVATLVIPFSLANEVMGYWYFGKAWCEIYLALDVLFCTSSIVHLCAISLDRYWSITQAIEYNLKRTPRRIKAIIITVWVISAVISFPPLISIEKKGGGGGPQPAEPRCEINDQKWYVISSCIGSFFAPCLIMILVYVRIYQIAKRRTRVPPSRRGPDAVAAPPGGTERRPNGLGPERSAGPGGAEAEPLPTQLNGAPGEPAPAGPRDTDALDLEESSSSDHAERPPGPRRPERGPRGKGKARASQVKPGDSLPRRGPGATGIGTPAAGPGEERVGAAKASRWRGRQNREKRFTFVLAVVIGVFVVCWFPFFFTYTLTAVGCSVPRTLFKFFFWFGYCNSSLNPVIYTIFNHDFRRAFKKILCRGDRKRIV
# [3] = molecular target: Beta-2 adrenergic receptor (Homo sapiens, UniProt P07550); assay: Displacement of [3H]-CGP12177 from human recombinant adrenergic Beta2 receptor expressed in Flp-In HEK cells at 10 uM after 90 mins by microbeta scintillation counting method relative to control; assay type: cell-based; in short: as §1
# Sequence of Beta-2 adrenergic receptor (P07550 whole entry, looked up): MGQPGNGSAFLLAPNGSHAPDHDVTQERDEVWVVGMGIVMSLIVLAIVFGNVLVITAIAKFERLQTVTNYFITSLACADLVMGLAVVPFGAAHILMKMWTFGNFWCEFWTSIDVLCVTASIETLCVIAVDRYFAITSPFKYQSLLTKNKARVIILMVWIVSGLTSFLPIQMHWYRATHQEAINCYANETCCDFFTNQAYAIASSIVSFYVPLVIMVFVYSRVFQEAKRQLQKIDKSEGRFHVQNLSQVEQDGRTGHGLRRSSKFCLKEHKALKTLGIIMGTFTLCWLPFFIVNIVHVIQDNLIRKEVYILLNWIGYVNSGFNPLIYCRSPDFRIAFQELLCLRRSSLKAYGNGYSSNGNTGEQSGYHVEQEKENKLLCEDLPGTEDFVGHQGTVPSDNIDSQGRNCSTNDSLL
# Rattus norvegicus = species on record: Rattus norvegicus; assay: Displacement of [3H]-Flunitrazepam from BZP receptor in rat brain at 10 uM after 90 mins by microbeta scintillation counting method; assay type: tissue-based; in short: as §1
# [4] = molecular target: Sodium-dependent noradrenaline transporter (Homo sapiens, UniProt P23975); assay: Displacement of [3H]-Nisoxetine from human recombinant NET receptor expressed in stable HEK cells at 10 uM after 90 mins by microbeta scintillation counting method relative to control; assay type: cell-based; in short: as §1
# Sequence of Sodium-dependent noradrenaline transporter (P23975 whole entry): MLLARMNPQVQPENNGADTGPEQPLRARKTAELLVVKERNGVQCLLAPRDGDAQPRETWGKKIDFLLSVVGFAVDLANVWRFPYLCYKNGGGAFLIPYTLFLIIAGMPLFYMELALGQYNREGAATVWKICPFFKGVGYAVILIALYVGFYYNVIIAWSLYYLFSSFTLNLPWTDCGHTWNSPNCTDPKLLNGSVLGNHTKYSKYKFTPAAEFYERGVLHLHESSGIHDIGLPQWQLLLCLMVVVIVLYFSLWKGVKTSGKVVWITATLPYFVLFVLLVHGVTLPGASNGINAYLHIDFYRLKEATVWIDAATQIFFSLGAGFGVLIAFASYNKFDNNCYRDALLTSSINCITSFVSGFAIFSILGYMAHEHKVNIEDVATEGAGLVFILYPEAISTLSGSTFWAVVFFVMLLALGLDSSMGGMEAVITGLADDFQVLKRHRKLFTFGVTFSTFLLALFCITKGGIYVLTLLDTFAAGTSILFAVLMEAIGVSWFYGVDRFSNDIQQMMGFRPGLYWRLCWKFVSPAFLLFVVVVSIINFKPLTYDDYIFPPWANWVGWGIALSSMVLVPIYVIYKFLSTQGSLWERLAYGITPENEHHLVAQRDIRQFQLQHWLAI
# Homo sapiens [5] = species on record: Homo sapiens; assay: Selectivity index, ratio of Ki for human recombinant 5-HT2B receptor to Ki for human recombinant sigma1 receptor
# Homo sapiens [6] = species on record: Homo sapiens; assay: Selectivity index, ratio of Ki for human recombinant 5-HT1A to Ki for human recombinant sigma1 receptor
# Homo sapiens [7] = species on record: Homo sapiens; assay: Selectivity index, ratio of Ki for human recombinant 5-HT1E receptor to Ki for human recombinant sigma1 receptor
# Homo sapiens [8] = species on record: Homo sapiens; assay: Selectivity index, ratio of Ki for human recombinant 5-HT2C receptor to Ki for human recombinant sigma1 receptor
# Homo sapiens [9] = species on record: Homo sapiens; assay: Selectivity index, ratio of Ki for human recombinant 5-HT3 receptor to Ki for human recombinant sigma1 receptor
# Homo sapiens [10] = species on record: Homo sapiens; assay: Selectivity index, ratio of Ki for human recombinant 5-HT7A receptor to Ki for human recombinant sigma1 receptor
# Homo sapiens [11] = species on record: Homo sapiens; assay: Selectivity index, ratio of Ki for human recombinant adrenergic Alpha1B receptor to Ki for human recombinant sigma1 receptor
# In short: (§2)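 Both Ki values in each ratio come from NIMH Psychoactive Drug Screening Program radioligand binding. […] Other targets were given full binding curves, measured in triplicate, and Ki was taken from a sigmoidal curve fit. Some values were repeated in duplicate or triplicate independent experiments.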
# Homo sapiens [12] = species on record: Homo sapiens; assay: Selectivity index, ratio of Ki for human recombinant adrenergic Alpha1D receptor to human recombinant sigma1 receptor; in short: as §2
# Homo sapiens [13] = species on record: Homo sapiens; assay: Selectivity index, ratio of Ki for human recombinant adrenergic Alpha2C receptor to Ki for human recombinant sigma1 receptor; in short: as §2
# Homo sapiens [14] = species on record: Homo sapiens; assay: Selectivity index, ratio of Ki for human recombinant adrenergic Beta1 receptor expressed in Flp-In CHO to Ki for human recombinant sigma1 receptor; in short: as §2
# Homo sapiens [15] = species on record: Homo sapiens; assay: Selectivity index, ratio of Ki for human recombinant adrenergic Beta2 receptor to Ki for human recombinant sigma1 receptor; in short: as §2
# Homo sapiens [16] = species on record: Homo sapiens; assay: Selectivity index, ratio of Ki for human recombinant adrenergic Beta3 receptor to Ki for human recombinant sigma1 receptor; in short: as §2
# [17] = Selectivity index, ratio of Ki for rat brain BZP receptor to Ki for human recombinant sigma1 receptor; in short: as §2
# Homo sapiens [18] = species on record: Homo sapiens; assay: Selectivity index, ratio of Ki for human recombinant dopamine D2 receptor to Ki for human recombinant sigma1 receptor; in short: as §2
# Homo sapiens [19] = species on record: Homo sapiens; assay: Selectivity index, ratio of Ki for human recombinant dopamine D3 receptor to Ki for human recombinant sigma1 receptor; in short: as §2
# Homo sapiens [20] = species on record: Homo sapiens; assay: Selectivity index, ratio of Ki for human recombinant dopamine D4 receptor to Ki for human recombinant sigma1 receptor; in short: as §2
# Homo sapiens [21] = species on record: Homo sapiens; assay: Selectivity index, ratio of Ki for human recombinant dopamine D5 receptor to Ki for human recombinant sigma1 receptor; in short: as §2
# [22] = Selectivity index, ratio of Ki for rat brain GABAA receptor to Ki for human recombinant sigma1 receptor; in short: as §2
# Homo sapiens [23] = species on record: Homo sapiens; assay: Selectivity index, ratio of Ki for human recombinant histamine H1 receptor to Ki for human recombinant sigma1 receptor; in short: as §2
# Homo sapiens [24] = species on record: Homo sapiens; assay: Selectivity index, ratio of Ki for human recombinant histamine H2 receptor to Ki for human recombinant sigma1 receptor; in short: as §2
# Homo sapiens [25] = species on record: Homo sapiens; assay: Selectivity index, ratio of Ki for human recombinant Muscarinic acetylcholine M1 receptor to Ki for human recombinant sigma1 receptor; in short: as §2
# Homo sapiens [26] = species on record: Homo sapiens; assay: Selectivity index, ratio of Ki for human recombinant Muscarinic acetylcholine M3 receptor to Ki for human recombinant sigma1 receptor; in short: as §2
# Homo sapiens [27] = species on record: Homo sapiens; assay: Selectivity index, ratio of Ki for human recombinant Muscarinic acetylcholine M4 receptor to Ki for human recombinant sigma1 receptor; in short: as §2
# Homo sapiens [28] = species on record: Homo sapiens; assay: Selectivity index, ratio of Ki for human recombinant Muscarinic acetylcholine M5 receptor to Ki for human recombinant sigma1 receptor; in short: as §2
# Homo sapiens [29] = species on record: Homo sapiens; assay: Selectivity index, ratio of Ki for human recombinant NET receptor to Ki for human recombinant sigma1 receptor; in short: as §2
# Homo sapiens [30] = species on record: Homo sapiens; assay: Selectivity index, ratio of Ki for human recombinant DOR receptor to Ki for human recombinant sigma1 receptor; in short: as §2
# Homo sapiens [31] = species on record: Homo sapiens; assay: Selectivity index, ratio of Ki for human recombinant KOR receptor to Ki for human recombinant sigma1 receptor; in short: as §2
# Homo sapiens [32] = species on record: Homo sapiens; assay: Selectivity index, ratio of Ki for human recombinant MOR receptor to Ki for human recombinant sigma1 receptor; in short: as §2
# [33] = Selectivity index, ratio of Ki for rat brain PBR receptor to Ki for human recombinant sigma1 receptor; in short: as §2
# 661W [34] = assay: Cytoprotective activity in mouse 661W cells assessed as inhibition of t-BHP induced oxidative stress by measuring increase in cell viability after 24 hrs by MTT assay; assay type: functional, cell-based
# 661W [35] = assay: Cytoprotective activity in mouse 661W cells assessed as inhibition of t-BHP induced oxidative stress by measuring cell viability at 200 uM after 24 hrs by MTT assay (reference value: >50%); assay type: functional, cell-based
# 661W [36] = assay: Cytoprotective activity in mouse 661W cells assessed as inhibition of t-BHP induced oxidative stress by measuring in cell viability at 30 uM in presence of 10 uM of […] preincubated for 30 mins followed by compound addition and measured after 24 hrs by MTT assay; assay type: functional, cell-based
# In short: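 Same 661W oxidative-stress setup: 55 μM tBHP for 24 h with test agent at 30 μM, plus the σ1 antagonist BD1063 at 10 μM. Viability is read by MTT.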
# 661W [37] = assay: Cytoprotective activity in mouse 661W cells assessed as reduction in tBHP-induced ROS level at 30 uM after 2 hrs by […] fluorescent microscopic analysis; assay type: functional, cell-based
# In short: (§3)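 661W cells seeded on coverslips for 18 h, then exposed 2 h to 55 μM tBHP with or without test agent or (+)-pentazocine. ROS are detected with CellROX green dye by epifluorescence, with DAPI marking nuclei. Fluorescence intensity is quantified as mean ± SD from three independent experiments, each run in duplicate.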
# 661W [38] = assay: Cytoprotective activity in mouse 661W cells assessed as reduction in tBHP-induced ROS level at 10 to 30 uM after 2 hrs by […] fluorescent microscopic analysis; assay type: functional, cell-based; in short: as §3
compound,measurement,setting,value
CC[C@H]1c2cc(C)ccc2OC[C@@]1(C)N (racemic),inhibition,[1],< 50%
same,inhibition,[2],< 50%
same,inhibition,[3],< 50%
same,inhibition,Rattus norvegicus,< 50%
COc1cc(OC)c2c(c1)OC[C@@]1(C)NCC[C@@H]21 (racemic),inhibition,[4],< 50%
same,Ratio Ki,Homo sapiens [5],> 5
same,Ratio Ki,Homo sapiens [6],> 20
same,Ratio Ki,Homo sapiens [7],> 20
same,Ratio Ki,Homo sapiens [8],> 20
same,Ratio Ki,Homo sapiens [9],> 20
same,Ratio Ki,Homo sapiens [10],> 20
same,Ratio Ki,Homo sapiens [11],> 20
same,Ratio Ki,Homo sapiens [12],> 20
same,Ratio Ki,Homo sapiens [13],> 20
same,Ratio Ki,Homo sapiens [14],> 20
same,Ratio Ki,Homo sapiens [15],> 20
same,Ratio Ki,Homo sapiens [16],> 20
same,Ratio Ki,[17],> 20
same,Ratio Ki,Homo sapiens [18],> 20
same,Ratio Ki,Homo sapiens [19],> 20
same,Ratio Ki,Homo sapiens [20],> 20
same,Ratio Ki,Homo sapiens [21],> 20
same,Ratio Ki,[22],> 20
same,Ratio Ki,Homo sapiens [23],> 20
same,Ratio Ki,Homo sapiens [24],> 20
same,Ratio Ki,Homo sapiens [25],> 20
same,Ratio Ki,Homo sapiens [26],> 20
same,Ratio Ki,Homo sapiens [27],> 20
same,Ratio Ki,Homo sapiens [28],> 20
same,Ratio Ki,Homo sapiens [29],> 20
same,Ratio Ki,Homo sapiens [30],> 20
same,Ratio Ki,Homo sapiens [31],> 20
same,Ratio Ki,Homo sapiens [32],> 20
same,Ratio Ki,[33],> 20
same,Activity,661W [34],Dose-dependent effect
same,Activity,661W [35],inactive
same,Activity,661W [36],inactive
same,inhibition,661W [37],Active
same,inhibition,661W [38],Active
